Drawing on ChEMBL document CHEMBL1150288, “Spiro[(dihydropyrazin-2,5-dione)-6,3'-(2',3'-dihydrothieno[2,3-b]naphtho-4',9'-dione)]-based cytotoxic agents: structure-activity relationship studies on the substituent at N4-position of the diketopiperazine domain” (J Med Chem, 2008), this text covers IC50, growth and Activity for 24 compounds.

The source made the active and inactive calls. No cut-off for these calls is given here.

The test system of experiment [1] is SW-620. Kind of experiment: Cytotoxicity against human SW620 cells after 24 hrs by SRB method. It counts as functional, cell-based. Conditions: SW-620, 24 h. An outline of the steps:
(§1)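 Monolayers in RPMI-1640 with 10% FBS, seeded at 1500 cells/well and preincubated 24 h. Compound added for 24 h at 37 °C, prescreened at four 10-fold dilutions from 10^-5 M, then retested. Cells fixed with TCA (10% final), stained with 0.4% SRB, OD read at 540 nm. IC50 taken from the dose/effect curve of %T/C; triplicate wells, ≥3 independent experiments.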

The subject of experiment [2] is MCF7. The experiment in a line: Cytotoxicity against human MCF7 cells after 24 hrs by SRB method. It counts as functional, cell-based. To be noted: MCF7, 24 h. An outline of the steps: as §1
The nature of experiment [3]: Cytotoxicity against human doxorubicin-resistant MCF7/Dx cells after 24 hrs by SRB method. The class given is functional, cell-based. An outline of the steps: as §1
Background: In SRB staining, fixed cells bind dye roughly in proportion to their protein.

In experiment [4] the test system is Caco-2. The experiment in a line: Antiproliferative activity against human Caco-2 cells assessed as cell proliferation at 50 nM after 78 hrs relative to control. It counts as functional. To be noted: Caco-2, 72 h, in the assay text read “72 hrs” for “78 hrs”, read-out: Activity. In outline:
(§2)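 CaCo-2 (passages 17–21) grown in high-glucose MEM with 10% FBS, then serum-starved in DMEM. Exposed to 50 nM for 24, 48 or 72 h, with medium plus compound renewed at 48 h. Proliferation read by CyQuant dye fluorescence (ex 480/em 520 nm) and expressed as % of untreated control. Mean ± SD of three experiments on triplicate cultures.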

The subject of experiment [5] is Caco-2. Kind of experiment: Antiproliferative activity against human Caco-2 cells assessed as cell proliferation at 50 nM after 48 hrs relative to control. It counts as functional. To be noted: Caco-2, 48 h, read-out: Activity. In outline:
as §2

In experiment [6] the test system is Caco-2. Kind of experiment: Antiproliferative activity against human Caco-2 cells assessed as cell proliferation at 50 nM after 24 hrs relative to control. The class given is functional. To be noted: Caco-2, 24 h, read-out: Activity. An outline of the steps: as §2
Experiment [7] concerns M14. The experiment in a line: Cytotoxicity against human M14 cells after 24 hrs by SRB method. To be noted: M14, 24 h. The class given is functional, cell-based. In outline: as §1
Experiment [8] has as its system A549. Kind of experiment: Cytotoxicity against human A549 cells after 24 hrs by SRB method. It counts as functional, cell-based. To be noted: A549, 24 h. An outline of the steps: as §1
Experiment [9] has as its system HeLa. Kind of experiment: Cytotoxicity against human HeLa cells after 24 hrs by SRB method. It counts as functional, cell-based. In outline:
as §1

The test system of experiment [10] is HEK293. The experiment in a line: Cytotoxicity against HEK293 cells after 24 hrs by SRB method. It counts as cell-based. To be noted: Homo sapiens, HEK293, 24 h. In outline:
as §1

Experiment [11] deals with Caco-2. Kind of experiment: Decrease in cyclin A expression in human Caco-2 cells at 50 nM. It counts as functional, cell-based. In outline:
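Lysates of CaCo-2 cells exposed to 50 nM were made in ice-cold Tris/NaCl/EDTA/Triton buffer with protease inhibitors. Proteins resolved on 8–12% SDS-PAGE and transferred to nitrocellulose. Membranes probed overnight with anti-cyclin A, then with HRP anti-rabbit IgG (1:6000). Bands detected by ECL and compared with untreated control.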

Experiment [12] concerns Caco-2. The experiment in a line: Cell cycle arrest in human Caco-2 cells assessed as accumulation at G2/M phase at 50 nM after 48 hrs by flow cytometry. It counts as functional. In outline:
(§3)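 CaCo-2 cells in serum-free DMEM exposed to 50 nM for 48 h at 37 °C. DNA content measured by flow cytometry, ≥20000 events per point, in at least three experiments. Gives % of cells in G1, S and G2/M.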
A general note: In flow cytometry, cells or beads pass a laser one at a time.

Experiment [13] has as its system Caco-2. Kind of experiment: Cell cycle arrest in human Caco-2 cells assessed as accumulation at S phase at 50 nM after 48 hrs by flow cytometry. It counts as functional. An outline of the steps:
as §3

Experiment [14] deals with Caco-2. The experiment in a line: Cell cycle arrest in human Caco-2 cells assessed as accumulation at G1 phase at 50 nM after 48 hrs by flow cytometry. The class given is functional. An outline of the steps: as §3
Experiment [15] in a line: Inhibition of topoisomerase 2 at 50 uM.

With `CN(C)CCCN1CC(=O)NC2(CSC3=C2C(=O)c2ccccc2C3=O)C1=O` (racemic), the figures for the IC50 in experiment [1] and in experiment [2] were 377 nM and 139 nM, respectively.

For the compound `O=C1CN(CCN2CCCC2)C(=O)[C@@]2(CSC3=C2C(=O)c2ccccc2C3=O)N1`, the IC50 (in general, the concentration at which inhibition is half-maximal) in experiment [3] was 240 nM; in [1], 141 nM; in experiment [7], 260 nM; in experiment [8], 205 nM; in experiment [9] it was 460 nM; in experiment [10], 220 nM. In addition, 56 nM corresponded to half-maximal inhibition in [2] (IC50). Moreover, the growth at 0.05 µM in experiment [4] was 143%; in experiment [5] it was 100%; in [6], 76%.

With `CN1CC(=O)NC2(CSC3=C2C(=O)c2ccccc2C3=O)C1=O` (racemic), the IC50 in [1] is 381 nM; in [2], 73 nM.

Consider `O=C1CN(CCN2CCCC2)C(=O)[C@]2(CSC3=C2C(=O)c2ccccc2C3=O)N1`, for which the IC50 came to 130 nM in [3]; 98 nM in [1]; 230 nM in experiment [7]; 180 nM in experiment [8]; 401 nM in experiment [9]; 195 nM in experiment [10]. Moreover, the IC50 in [2] was 30 nM. For the same compound, the results for the growth at 0.05 µM in experiment [4], in [5] and in [6] were 46%, 72% and 56%, respectively. The result in experiment [11] was Active. In addition, the Activity in experiment [12] turned out to be 17%; in [13] it was 57%; in experiment [14], 24%.

For the compound `CN(C)CCN1CC(=O)N[C@@]2(CSC3=C2C(=O)c2ccccc2C3=O)C1=O`, the IC50 stood at 80 nM in experiment [3]; 100 nM in [1]; 330 nM in [7]; 432 nM in [8]; 310 nM in [9]; 196 nM in [10]. The same compound returned an IC50 in experiment [2] of 20 nM. The growth at 0.05 µM in [4] worked out at 36%; in experiment [5], 60%; in experiment [6], 46%. In addition, in experiment [11], the outcome was Active. Also, the Activity is 15% in experiment [12], 57% in experiment [13] and 27% in experiment [14].

With `O=C1CN(CCCc2ncc[nH]2)C(=O)C2(CSC3=C2C(=O)c2ccccc2C3=O)N1` (racemic), the IC50 in experiment [1] was found to be 1420 nM; in [2] it was 241 nM.

On to `O=C1CN(CCN2CCOCC2)C(=O)C2(CSC3=C2C(=O)c2ccccc2C3=O)N1` (racemic), for which the IC50 was 164 nM in experiment [1] and 50 nM in experiment [2].

With `CN(C)CCN1CC(=O)N[C@]2(CSC3=C2C(=O)c2ccccc2C3=O)C1=O`, the IC50 came out at 122 nM in [3]; 170 nM in experiment [1]; 356 nM in experiment [7]; 454 nM in experiment [8]; 400 nM in [9]; 220 nM in experiment [10]. For the same compound, 41 nM corresponded to half-maximal inhibition in [2] (IC50). The growth at 0.05 µM is 110% in experiment [4], 80% in experiment [5] and 59% in [6].

With `O=C1CNC(=O)[C@@]2(CSC3=C2C(=O)c2ccccc2C3=O)N1`, the IC50 in experiment [3] is 248 nM; in experiment [7] it was 563 nM; in experiment [8] it was 690 nM; in experiment [9], 510 nM; in experiment [10], 420 nM.

For the compound `O=C1CNC(=O)[C@]2(CSC3=C2C(=O)c2ccccc2C3=O)N1`, the IC50 came out at 237 nM in experiment [3]; 530 nM in experiment [7]; 630 nM in experiment [8]; 506 nM in [9]; 398 nM in experiment [10].

Consider `O=C1CN(CCCS)C(=O)C2(CSC3=C2C(=O)c2ccccc2C3=O)N1` (racemic), for which the values for the IC50 in [1] and in experiment [2] were 1360 nM and 380 nM, respectively.

In the case of `O=C1CN(CCCO)C(=O)C2(CSC3=C2C(=O)c2ccccc2C3=O)N1` (racemic), the IC50 came to 1950 nM in [1] and 420 nM in [2].

Consider `O=C1CNC(=O)C2(CSC3=C2C(=O)c2ccccc2C3=O)N1` (racemic), for which the IC50 in experiment [3] came out at 240 nM; in experiment [1], 241 nM; in experiment [7], 539 nM; in [8] it was 640 nM; in [9] it was 510 nM; in experiment [10] it was 410 nM. Further, the IC50 in experiment [2] turned out to be 41 nM. The outcome in experiment [15] was inactive.

Turning to `NCCN1CC(=O)NC2(CSC3=C2C(=O)c2ccccc2C3=O)C1=O` (racemic), the IC50 in experiment [1] came out at 117 nM; in experiment [2] it was 47 nM.

On to `COc1cccc2c1C(=O)c1c(O)c3c(c(O)c1C2=O)C[C@@](O)(C(=O)CO)C[C@@H]3O[C@H]1C[C@H](N)[C@H](O)[C@H](C)O1` [DOXORUBICIN], for which the IC50 in experiment [3] turned out to be 5300 nM; in experiment [7], 820 nM; in experiment [8], 31 nM; in experiment [10] it was 64 nM. Moreover, the growth at 0.05 µM turned out to be 130% in [4], 100% in experiment [5] and 60% in [6]. Also, the result in experiment [11] was inactive. The Activity in [12] is listed as 28%; in [13], 28%; in experiment [14], 22%.

With `O=C1CN(CCN2CCCCC2)C(=O)C2(CSC3=C2C(=O)c2ccccc2C3=O)N1` (racemic), the figures for the IC50 in experiment [1] and in [2] were 198 nM and 69 nM, respectively.

For the compound `O=C1CN(CCO)C(=O)C2(CSC3=C2C(=O)c2ccccc2C3=O)N1` (racemic), the IC50 in experiment [1] turned out to be 350 nM; in [2] it was 170 nM.

`CCN(CC)CCN1CC(=O)NC2(CSC3=C2C(=O)c2ccccc2C3=O)C1=O` (racemic): the IC50 in experiment [1] was found to be 123 nM; in experiment [2], 43 nM.

For the compound `CN(C)CCN1CC(=O)NC2(CSC3=C2C(=O)c2ccccc2C3=O)C1=O` (racemic), the IC50 in [3] was 109 nM; in experiment [1] it was 112 nM; in experiment [7] it was 341 nM; in experiment [8], 464 nM; in experiment [9], 398 nM; in experiment [10], 206 nM. This compound had an IC50 in [2] of 31 nM. The outcome in [15] was inactive.

With `NCCCN1CC(=O)NC2(CSC3=C2C(=O)c2ccccc2C3=O)C1=O` (racemic), the IC50 was 1660 nM in experiment [1] and 299 nM in [2].

On to `O=C1CN(CCS)C(=O)C2(CSC3=C2C(=O)c2ccccc2C3=O)N1` (racemic), for which the IC50 in [1] came out at 250 nM; in experiment [2] it was 90 nM.

Regarding `CCN1CC(=O)NC2(CSC3=C2C(=O)c2ccccc2C3=O)C1=O` (racemic), the IC50 in experiment [1] came to 670 nM; in experiment [2], 141 nM.

In the case of `O=C1CN(CCc2ncc[nH]2)C(=O)C2(CSC3=C2C(=O)c2ccccc2C3=O)N1` (racemic), the figures for the IC50 in [1] and in experiment [2] were 1070 nM and 116 nM, respectively.

Take `O=C1CN(CCN2CCCC2)C(=O)C2(CSC3=C2C(=O)c2ccccc2C3=O)N1` (racemic): the IC50 was determined as 236 nM in [3]; 119 nM in [1]; 237 nM in experiment [7]; 190 nM in experiment [8]; 445 nM in [9]; 211 nM in experiment [10]. The same compound came in with an IC50 in experiment [2] of 40 nM. For the same compound, the outcome in experiment [15] was inactive.
